# T cruzi inh: blocks replication of Trypanosoma cruzi. T. cruzi beta-gal in NIH3T3, luminescence, 90 h. inhibition, % (concentration not given with the values). 1.4% of 300,000 active;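 active means mean inhibition across valid replicates above about 55%, limit read from the data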;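 further: signal also drops with host cell toxicity which is not excluded here; higher percent means less beta-gal luminescence so fewer parasites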
#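 System: mouse NIH/3T3 fibroblasts infected with β-gal-expressing T. cruzi Tulahuen C4 / Input: NIH/3T3 cells, 5,000 per well / Buffer or medium: Low-serum DMEM with 2% FBS / Probe or stimulus: 5000 reporter trypomastigotes per well / Schedule: ≥90 h infection period, 3 h prior cell attachment / Measured by: GalScreen luminescence, 60 min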
# HSF-1 act: increases HSF-1 driven luciferase reporter signal. NIH3T3-HGL HSF-1 luciferase reporter, MG132, 8 h; 100% = twice DMSO control signal. activation, % at 9 µM. 1.7% of 300,000 active. AID 504408;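 active means mean replicate activation of at least 50% with a set share of replicates each reaching 50%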
# Calb FLC: affects C. albicans growth with fluconazole | 0.57% of 300,000 active | C. albicans CaCi-2 + fluconazole, Alamar Blue growth, 48 h | growth inhibition, % (concentration not given with the values);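 active means growth inhibition above about 58% in most replicates, limit read from the data, passing the limit was not always enough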;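 further: all wells also contain fluconazole at 8 µg/ml as a sub-toxic cotreatment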
# HSF1 inhib: HSF1 inhibition. NIH3T3-HGL HSE-luciferase, MG132-induced, luminescence 8 h; hits give low values. activity change, negative = inhibition, % at 7.5 µM (by protocol). 0.77% of 300,000 active;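 active means more than half of replicate wells show activity change below -50%, luminescence cut by over half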;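 further: luciferase reports HSF-1 transcriptional activity via heat shock element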
# HIF act: HIF pathway transcriptional activation; activation, % at 7.5 µM (by protocol); U2OS HRE-luciferase reporter, luminescence; normalized: DMSO 0%, desferrioxamine 100%; 0.32% of 300,000 active;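 active means mean activation of at least 10% of the iron chelator positive control signal, with at least half of replicates also reaching 10%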
# Hits are given with their value; i = inactive; nt = no result shown. The list is not random: actives were taken first. Their share in the collection is about 4.4%.
SMILES,T cruzi inh,HSF-1 act,Calb FLC,HSF1 inhib,HIF act
CSc1nnc2c3ccccc3n(CCc3ccccc3)c2n1,i,i,i,i,i
COc1ccc(CCNC(=O)c2nnn(CC(=O)Nc3c(C)cc(C)cc3C)c2N)cc1OC,i,i,i,i,107
COc1ccc(/C=N/Nc2cc(C)nc3c(C)cccc23)cc1,74.2,i,i,i,i
O=C(Nc1nc2ccccc2s1)C1CCN(S(=O)(=O)c2cc([N+](=O)[O-])ccc2Cl)CC1,59,i,i,i,i
CCN(CC)S(=O)(=O)c1cc([N+](=O)[O-])ccc1NNC(=O)Nc1ccc(Cl)c(Cl)c1,60,i,i,i,i
O=[N+]([O-])c1cc(CN2CCCC2)ccc1Sc1ccc(Cl)cc1,62,i,i,i,i
C/C(=N/NC(=O)c1cc(O)c(O)c(O)c1)c1ccc([N+](=O)[O-])cc1,i,i,91,i,i
COc1ccc(NC(=O)c2cccc(S(=O)(=O)N3CCN(C)CC3)c2)c(OC)c1,i,i,i,i,i
Nc1nc(CSC(=S)N2CCCCC2)nc(Nc2ccccc2)n1,i,i,i,-81,i
N#Cc1c(N2CCCC(O)C2)nc(N)c2c(N)nc3c(c12)CC(=O)N3C12CC3CC(CC(C3)C1)C2 (stereo unspecified),i,i,i,i,i
CCCc1cc(C(=O)Nc2cc(OC)ccc2OC)cs1,i,i,i,i,i
COc1ccc(CCNC(=O)CN2CCN(Cc3ccccc3F)C2=O)cc1OC,i,i,i,-74,i
CCn1c(C)nc2cc(C(=O)N/N=C/c3ccc(O)c(O)c3O)ccc21,i,i,76,i,i
Cc1ccc(NS(=O)(=O)c2ccc(Cl)c(C(=O)O)c2)cc1S(=O)(=O)N1CCOCC1,i,i,i,i,i
CC(Sc1ccc(Cl)cc1)C(=O)Nc1ccc2c(c1)OCO2 (stereo unspecified),i,i,i,i,i
O=c1cc(O)sc2ccccc12,i,i,i,i,i
COc1cc(/C=N/N2C(=O)c3ccccc3NC2(C)c2cccc([N+](=O)[O-])c2)cc(Br)c1O (stereo unspecified),i,56,i,i,i
Cn1c(CCCOc2ccc(Cl)cc2Cl)nnc1SCC(=O)Nc1cccc(F)c1,i,53.9,i,i,i
CC(C)CC(NS(=O)(=O)c1ccc2c(c1)oc(=O)n2C)C(=O)NC1CCCc2ccccc21 (stereo unspecified),i,62,i,i,i
CCCCN(C)Cc1c(C)[nH]c2c(Cl)cccc2c1=O,60,i,i,i,i
CCCN1CCN(C(=O)c2nn(-c3ccc(OC)cc3)c(=O)c3c2c2ccccc2n3C)CC1,i,i,i,i,i
COc1cc(O)c(C(CCN2CCN(c3ccccc3)CC2)c2cc(OC)c(OC)c(OC)c2)c(OC)c1 (stereo unspecified),i,i,i,i,i
COc1cc(NC(=O)CN2CCN(C(=O)C3CCCO3)CC2)c(OC)cc1Cl (stereo unspecified),i,i,nt,i,i
CCOC(=O)c1ccc(NS(=O)(=O)c2c(N)[nH]c(=O)[nH]c2=O)cc1,i,i,i,i,i
COc1ccc(-n2nc([N+](=O)[O-])c(=NCCC3=CCCCC3)n2O)cc1,91,i,i,i,i
SMILES,T cruzi inh,HSF-1 act,Calb FLC,HSF1 inhib,HIF act
CCCCCn1c(-c2ccco2)nc2nc3ccccc3nc21,i,i,i,i,i
COc1ccc2c(c1OC)C(=O)N1N=C(c3ccc(O)cc3)CC21 (stereo unspecified),i,i,93.5,i,i
O=c1c2ccccc2nc2n1CC/C2=C\N1CCN(c2ccc([N+](=O)[O-])cc2)CC1,i,i,i,i,i
O=C(CCc1nnc2ccc(NCc3ccco3)nn12)Nc1ccc(F)cc1F,i,i,i,i,i
CN(C)CCCN(C(=O)c1ccco1)c1nc2c(F)cc(F)cc2s1,57,i,i,i,i
C=C1C(C(=O)Nc2cccc(OC)c2)C1C(=O)Nc1cccc(OC)c1 (stereo unspecified),i,i,i,i,i
Cc1ccc(Cn2cc(S(=O)(=O)c3ccc(C(C)C)cc3)c(=O)c3cc4c(cc32)OCO4)cc1,i,64,i,i,i
O=C(CCc1c[nH]c2ccccc12)NCCc1ccc(Cl)cc1,i,54.8,i,i,i
CS(=O)(=O)NN1C(=O)c2ccccc2NC1c1cccc2cccnc12 (stereo unspecified),i,i,80.3,i,i
CCOC(=O)C1=C(C)NC(=O)NC1/C=C/c1ccccc1OC (stereo unspecified),i,i,i,i,i
Cc1ccc(/C=N/NC(=O)c2ccc(Br)o2)s1,i,i,i,i,9.9
O=C1c2ccccc2C(=O)N1OS(=O)(=O)c1ccc(F)cc1,i,i,i,i,i
c1ccc2c(c1)CCN(c1ncnc3nc[nH]c13)C2,i,i,i,i,i
COc1cccc(CN2CCN(c3nc4nonc4nc3N3CCCCC3)CC2=O)c1,i,i,i,i,i
O=C(OCn1ncc(Cl)c(Cl)c1=O)c1cccc(C(F)(F)F)c1,i,i,98,i,i
COc1ccc(-n2nc([N+](=O)[O-])c(=NCCc3ccc(OC)c(OC)c3)n2O)cc1,i,i,i,i,i
c1ccc(-c2nc3ccccn3c2NC2CCCC2)nc1,i,i,i,i,i
Cc1cccc(-c2oc3ccc(-c4ccc5c(c4)OCO5)cc3c2/C=C/c2ccc(N)cc2)c1,i,i,i,i,i
Cc1ccc(NC(=O)CCc2ccc(C)o2)cc1,i,i,i,i,i
Cc1ccc(/C=C(\C#N)C(=O)Nc2ccccn2)o1,i,60,i,i,i
Cc1noc(C)c1COC(=O)c1ccccc1Oc1ccccc1,i,57,i,i,i
COc1ccc(CNC(=O)C(CC(C)C)NC(=O)c2ccccc2C)cc1 (stereo unspecified),i,i,i,i,i
COc1ccc(-c2cn3cc(Cl)ccc3n2)cc1OC,i,64,i,i,i
CC(C)(C)c1ccc(OCCCC(=O)NNC(=O)c2ccccc2O)cc1,i,i,81,i,i
CCSc1nnc(-c2ccc(C)cc2)c2ccccc12,i,i,92.9,i,i
SMILES,T cruzi inh,HSF-1 act,Calb FLC,HSF1 inhib,HIF act
COc1cc(NC(=O)CC(C)C)ccc1NC(=O)c1ccco1,i,53.6,i,i,i
CCCCn1c(SCC(=O)Nc2cccc(OC)c2)nc2ccc(N3CCOCC3)cc2c1=O,i,i,96.3,i,i
CCCC(=O)NC(c1ccccc1)c1ccc2cccnc2c1O (stereo unspecified),58,i,86,i,51
CC(C)CN(C(=O)c1ccc(S(=O)(=O)N2CCOCC2)cc1)C1CCS(=O)(=O)C1 (stereo unspecified),i,i,i,i,i
CC(CC(=O)Nc1cccc(F)c1)S(=O)(=O)c1ccc2c(c1)NC(=O)CO2 (stereo unspecified),i,i,i,i,i
O=C(COc1ccc([N+](=O)[O-])cc1)Nc1cc(S(=O)(=O)N2CCCCC2)ccc1N1CCCCC1,i,i,i,i,i
Cc1ccc(Sc2ncnc3onc(C)c23)cc1,nt,nt,i,nt,nt

# Bioassay records: PubChem, Broad Institute
